In the RNAGym collection of RNA variant scans (doi:10.1038/nmeth.2970):

B1: NELF-E aptamer (parent)
chain: CCCAACGACUGCCGAGCGAGAUUACGCUUGAGCGCCCCACUGAGGAUGCCCACGGGCGAUUGGGGCACGG

Variants of: B1
Experiment: HiTS-RAP
Details: with NELF-E (Drosophila)
Summary of the method: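 Aptamer DNA templates bearing a T7 promoter and a ter site were sequenced on an Illumina GAIIx flowcell. T7 RNA polymerase then transcribed them in situ, and GST-Tus halted transcription over 30 minutes at 37°C. After a 30-minute room-temperature equilibration with NELF-E-mOrange at 0.064 to 1000 nM in HEPES binding buffer, clusters were imaged, using only the first binding curve. Intensities normalised to sequencing intensity were averaged per sequence and fitted with weighted Hill fits to give Kd, retaining only fits whose variance stayed under 1,000,000.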
CCCUACGACUGCAGAGCGAGAUUACGCUUGAGCGCCCCACUGAGGAUGCCCACGGGCGAUUGGGGCACGG [A4U C13A] gave a Kd of 4.82 nM. Variant CCCAACGACUGCCGAGGUAGAUUACGCUUGAGCGCCCCACUGAGGAUGCCCACGGGCGAUUGGGGCACGG [C17G G18U] has a Kd of 6.33 nM. CCCAUCGACUGCCGAGGGAGAUUACGCUUGAGCGCCCCACUGAGGAUGCCCACGGGCGAUUGGGGCACGG [A5U C17G] gave a Kd of 6.36 nM. Variant CCCAACGACUGCCGAUCGUGAUUACGCUUGAGCGCCCCACUGAGGAUGCCCACGGGCGAUUGGGGCACGG [G16U A19U] has a Kd of 5.21 nM. In the case of CCCAACGACUGCCGAGCGAGAGUACGCUUGAGCGCCCCACUGAGGAUGCCCACGGGCGAUUGGGGCUCGG [U22G A67U], the Kd is reported as 7.3 nM. Variant CCCAACGAGUGCCGAGCGAGAUUACGCUUGAGCGCCCCACUGAGGAUGCCCACGGGCGAUUGGGACACGG [C9G G65A] has a Kd of 4.83 nM. Variant CCCAACGACUGCCGAGCGAGAUGACGCAUGAGCGCCCCACUGAGGAUGCCCACGGGCGAUUGGGGCACGG [U23G U28A] has a Kd of 5.01 nM. CCCAACGACUGCCGAGCGAGAUGACGCUUGAGCGCCCCACUGAGGAUGCCGACGGGCGAUUGGGGCACGG [U23G C51G] gave a Kd of 5.33 nM. With CCCAACGACUGCCGAGCGAGUUUACGCUUGAGCGCCCCACUGAGGAUGCCCACGGGCGAUUGGGGCGCGG [A21U A67G] the Kd was 5.54 nM. Variant CCCAUCGACUGCCGAGCGAGAUUACGCUUGAGCGCCCCACUGAGGAUGCCCACGGGCGAUUGGGUCACGG [A5U G65U] has a Kd of 8.58 nM. CCCGACGACUGCCGAGCGAGAUUACGCUUGAGCGCCCCACUGAGGAUGCCCACGGGCGUUUGGGGCACGG [A4G A59U] showed a Kd of 113 nM. CCCAACGACUGCCGAGCGAGAUUACGCUUGAGCGCGCCACUGAGGAUGCCCACGGGCGAUUGGGGCACGG [C36G] gave a Kd of 6 nM. CCCAACGACUGCCGAGUGAGAUUACGCUUGAGCGCCCCACUGAGGAUGCCCACGGGCGAUUGGGGCACGG [C17U] gave a Kd of 4.56 nM. Variant CCCAACGACUGCCGAGCGAGAGUACGCUUGAGCGCCCCACUGAGGAUGCCCACGUGCGAUUGGGGCACGG [U22G G55U] has a Kd of 7.97 nM. Work on CCCGACGACUGCUGAGCGAGAUUACGCUUGAGCGCCCCACUGAGGAUGCCCACGGGCGAUUGGGGCACGG [A4G C13U] yielded a Kd of 4.78 nM. In the case of CCCAACGACUUCCUAGCGAGAUUACGCUUGAGCGCCCCACUGAGGAUGCCCACGGGCGAUUGGGGCACGG [G11U G14U], the Kd is reported as 6.82 nM. CCCAAUGACUGCUGAGCGAGAUUACGCUUGAGCGCCCCACUGAGGAUGCCCACGGGCGAUUGGGGCACGG [C6U C13U] showed a Kd of 5.09 nM. CCCAGCGACUGCCGAGCGAGAUUACGUUUGAGCGCCCCACUGAGGAUGCCCACGGGCGAUUGGGGCACGG [A5G C27U] gave a Kd of 5.87 nM. Variant CCCAACGACUGCUGAUCGAGAUUACGCUUGAGCGCCCCACUGAGGAUGCCCACGGGCGAUUGGGGCACGG [C13U G16U] has a Kd of 6.59 nM. For CCCAACGACUGCGGAGCGAGAUUACGCUUGAGCGCCCCACUGAGGAUGCCCACGGGCGUUUGGGGCACGG [C13G A59U], the Kd was 42.1 nM. With CCCAACGACUGCCGAGCGAGAUUACGCUUGAGCGCCGCACUGAGGAUGCCCACGGGCGAUUGGGGCACGG [C37G] the Kd was 5.85 nM. Work on CCCAACGGCUGCCGAGCGAGAUUACGCUUGUGCGCCCCACUGAGGAUGCCCACGGGCGAUUGGGGCACGG [A8G A31U] yielded a Kd of 5.68 nM. Variant CCCAUCGACUGCCGAGCGAGAUUACGCUUGAGCGCCCCACUGAGGAUGCCCACGGGUGAUUGGGGCACGG [A5U C57U] has a Kd of 6.5 nM. CCCAACGACUGCCUAGCGAGAUUACGCUAGAGCGCCCCACUGAGGAUGCCCACGGGCGAUUGGGGCACGG [G14U U29A] gave a Kd of 5.7 nM. With CCCAACGACUGCCGAGCGAGAGGACGCUUGAGCGCCCCACUGAGGAUGCCCACGGGCGAUUGGGGCACGG [U22G U23G] the Kd was 6.17 nM. CCCAACGACUUCCGAGCGAGAUUACGCUUGAGCGCCCCACUGAGGAUGCCCACGGGCGAUUAGGGCACGG [G11U G62A] showed a Kd of 19.7 nM. For CCCAUCGACUGCCGAGCGAGAUUACGCUUGAGCGCCCCACUAAGGAUGCCCACGGGCGAUUGGGGCACGG [A5U G42A], the Kd was 67.8 nM. With CCCAACGUCUGCCGAGCGAGAUUACGCUUGAGCGCCCUACUGAGGAUGCCCACGGGCGAUUGGGGCACGG [A8U C38U] the Kd was 8.93 nM. Work on CCCAUCGACUGCCGAGCGAGAUUACGCCUGAGCGCCCCACUGAGGAUGCCCACGGGCGAUUGGGGCACGG [A5U U28C] yielded a Kd of 7.9 nM. Work on CCCGACGACUGCCGAGCGAGAUUACGCUUGAGCGCCCCACUGAGGAUGCCCACGGGCGAUUGGGGCACGG [A4G] yielded a Kd of 5.08 nM. For CCCCACGACUGGCGAGCGAGAUUACGCUUGAGCGCCCCACUGAGGAUGCCCACGGGCGAUUGGGGCACGG [A4C C12G], the Kd was 7.65 nM. CCCAAUGACGGCCGAGCGAGAUUACGCUUGAGCGCCCCACUGAGGAUGCCCACGGGCGAUUGGGGCACGG [C6U U10G] gave a Kd of 5.57 nM. In the case of CCCGACGACUGCCGAGCGGGAUUACGCUUGAGCGCCCCACUGAGGAUGCCCACGGGCGAUUGGGGCACGG [A4G A19G], the Kd is reported as 5.64 nM. Variant CCCGACGACUGCCGAGCGUGAUUACGCUUGAGCGCCCCACUGAGGAUGCCCACGGGCGAUUGGGGCACGG [A4G A19U] has a Kd of 6.08 nM. Work on CCCAACGACUGCCGAGCGAGAUUACGCUUGAGCGCCCCACUGAGGAUGCACACGGGCGAUUGGGGCACGG [C50A] yielded a Kd of 14.7 nM. Variant CCCAACAACUGCCGAGCGAGAUUACGCUUGAGCGCCCCACUGAGGAUGCCCACGGGCGAUUGAGGCACGG [G7A G63A] has a Kd of 14.4 nM. Variant CCCAACGACUGCCGAGCGGGAUUACACUUGAGCGCCCCACUGAGGAUGCCCACGGGCGAUUGGGGCACGG [A19G G26A] has a Kd of 4.12 nM. With CCCAACGACUGCCGAGCGAGAGUACGCUUGAGCGCCCCACUGAGGAUGCCCGCGGGCGAUUGGGGCACGG [U22G A52G] the Kd was 4.99 nM. CCCAACGACUGCCGAGCGAGAUUACGCUUGAGCGCCCCACUGAGGAUGCCCACGGGCGAUUGGGGCACUG [G69U] showed a Kd of 5.33 nM.
